Three molecules from ChEMBL document CHEMBL1129944, “[[(Arylpiperazinyl)alkyl]thio]thieno[2,3-d]pyrimidinone derivatives as high-affinity, selective 5-HT1A receptor ligands” (J Med Chem, 1997) can be followed below.

Test [1] concerns the target T1, Adrenergic receptor alpha-1 (Rattus norvegicus, UniProt P15823+P23944+P43140).
T1 sequence (P15823 whole entry): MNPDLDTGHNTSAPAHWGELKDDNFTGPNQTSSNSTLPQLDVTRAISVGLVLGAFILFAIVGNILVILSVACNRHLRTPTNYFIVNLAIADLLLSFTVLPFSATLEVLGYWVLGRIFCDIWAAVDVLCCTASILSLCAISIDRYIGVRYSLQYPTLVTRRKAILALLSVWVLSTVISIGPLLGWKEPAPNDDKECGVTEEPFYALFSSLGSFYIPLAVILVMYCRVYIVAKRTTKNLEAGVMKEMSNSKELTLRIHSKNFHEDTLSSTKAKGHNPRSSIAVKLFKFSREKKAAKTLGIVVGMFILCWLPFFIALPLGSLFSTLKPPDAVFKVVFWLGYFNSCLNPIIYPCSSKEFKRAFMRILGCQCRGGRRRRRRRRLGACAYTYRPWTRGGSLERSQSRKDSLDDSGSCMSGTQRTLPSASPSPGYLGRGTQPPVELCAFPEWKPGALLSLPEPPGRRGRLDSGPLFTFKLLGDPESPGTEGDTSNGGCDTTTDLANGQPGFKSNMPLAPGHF
T1 sequence (P23944 whole entry): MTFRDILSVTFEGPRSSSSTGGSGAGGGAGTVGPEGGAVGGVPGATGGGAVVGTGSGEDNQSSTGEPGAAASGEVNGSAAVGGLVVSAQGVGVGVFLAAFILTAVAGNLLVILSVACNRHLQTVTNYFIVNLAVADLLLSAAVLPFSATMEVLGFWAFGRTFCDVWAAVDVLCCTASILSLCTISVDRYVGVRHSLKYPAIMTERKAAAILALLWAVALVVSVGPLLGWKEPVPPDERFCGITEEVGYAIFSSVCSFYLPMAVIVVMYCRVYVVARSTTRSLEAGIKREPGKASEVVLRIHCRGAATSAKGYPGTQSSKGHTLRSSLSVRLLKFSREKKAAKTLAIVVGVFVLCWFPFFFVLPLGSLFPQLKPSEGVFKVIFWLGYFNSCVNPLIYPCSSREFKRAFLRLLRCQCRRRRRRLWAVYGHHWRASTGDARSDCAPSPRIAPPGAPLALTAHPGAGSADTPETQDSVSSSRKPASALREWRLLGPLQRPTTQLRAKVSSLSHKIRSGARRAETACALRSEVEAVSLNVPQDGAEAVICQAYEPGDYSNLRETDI
T1 sequence (P43140 whole entry): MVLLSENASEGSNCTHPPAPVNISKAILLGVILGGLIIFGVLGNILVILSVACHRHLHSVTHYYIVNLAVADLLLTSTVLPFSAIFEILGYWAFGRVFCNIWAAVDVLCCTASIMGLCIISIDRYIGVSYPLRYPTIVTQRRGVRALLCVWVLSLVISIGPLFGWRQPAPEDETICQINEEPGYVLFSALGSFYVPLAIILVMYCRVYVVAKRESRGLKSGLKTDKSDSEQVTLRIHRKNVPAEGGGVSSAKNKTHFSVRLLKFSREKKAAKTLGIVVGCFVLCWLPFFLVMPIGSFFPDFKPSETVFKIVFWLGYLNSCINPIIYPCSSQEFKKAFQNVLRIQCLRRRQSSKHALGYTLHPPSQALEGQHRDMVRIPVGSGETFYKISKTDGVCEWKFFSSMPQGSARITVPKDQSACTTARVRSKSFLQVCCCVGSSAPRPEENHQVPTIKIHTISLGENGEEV
In words: In vitro inhibitory concentration against radioligand [3H]prazosin binding to alpha-1 adrenergic receptor in rat cortical membrane. The class given is cell membranes. The gist of the method: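 Male CRL:CD(SD)BR-COBS rats (~150 g) were decapitated. Cortex was homogenized in 50 mM Tris-HCl pH 7.4, spun at 50000g, given 10 min at 37 °C and washed. Incubation buffer had 0.1% ascorbic acid and 10 μM pargyline. GF/B filtration and scintillation counting; IC50 from dose-inhibition curves.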

In test [2] the target is D(1A) dopamine receptor (Rattus norvegicus, UniProt P18901). In words: In vitro inhibitory concentration against radioligand [3H]SCH-23390 binding to Dopamine receptor D1 in rat striatal membrane. The class given is cell membranes, Striatum. An outline of the steps:
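Rat striatal membranes were incubated in 50 mM Tris-HCl pH 7.1 containing 10 μM pargyline, 120 mM NaCl, 5 mM KCl, 2 mM CaCl2, 1 mM MgCl2 and 0.1% ascorbic acid. [3H]SCH23390 0.4 nM final, 15 min at 37 °C; nonspecific binding with (-)-cis-flupentixol 10 μM. Filtered and counted; IC50 by curve analysis.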

The target of test [3] is D(2) dopamine receptor (Rattus norvegicus, UniProt P61169). Briefly: In vitro inhibitory concentration against radioligand [3H]spiperone binding to Dopamine receptor D2 in rat striatal membrane. The class given is cell membranes, Striatum. The gist of the method: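 Rat striatum was used, with incubation buffer 50 mM Tris-HCl pH 7.1 plus pargyline 10 μM, NaCl 120 mM, KCl 5 mM, CaCl2 2 mM, MgCl2 1 mM and 0.1% ascorbic acid. [3H]spiperone 0.2 nM final, 15 min at 37 °C; (-)sulpiride 100 μM defined nonspecific binding. GF/B filtration, scintillation counting, IC50 from fitted curves.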

Test [4] addresses T2, 5-hydroxytryptamine receptor 1A (Rattus norvegicus, UniProt P19327).
T2 sequence (P19327 whole entry): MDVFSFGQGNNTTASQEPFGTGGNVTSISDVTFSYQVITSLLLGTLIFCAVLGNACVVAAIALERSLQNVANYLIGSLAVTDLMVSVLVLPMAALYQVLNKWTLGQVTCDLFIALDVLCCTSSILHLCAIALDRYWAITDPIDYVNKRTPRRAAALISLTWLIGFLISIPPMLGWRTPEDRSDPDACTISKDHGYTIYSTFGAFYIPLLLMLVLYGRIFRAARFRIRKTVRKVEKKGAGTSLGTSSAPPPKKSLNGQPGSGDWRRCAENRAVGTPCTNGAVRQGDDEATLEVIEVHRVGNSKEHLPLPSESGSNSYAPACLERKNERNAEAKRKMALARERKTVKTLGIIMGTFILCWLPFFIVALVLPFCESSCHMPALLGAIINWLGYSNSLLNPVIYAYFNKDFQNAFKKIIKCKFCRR
Briefly: In vitro inhibitory concentration against radioligand [3H]8-OH-DPAT binding to 5-hydroxytryptamine 1A receptor in rat hippocampal membrane. The class given is cell membranes, Hippocampus. The gist of the method: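 Rat hippocampal membranes (male SD rats, ~150 g) were washed in 50 mM Tris-HCl pH 7.4, including 10 min at 37 °C. Incubation buffer contained 4 mM CaCl2 and 10 μM pargyline. Filtered onto GF/B and counted; 50% inhibitory concentration from fitted curves.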

On to `COc1ccccc1N1CCN(CCCSc2nc3sc(C)c(C)c3c(=O)n2N)CC1`, for which the IC50 in test [1] was determined as 7.3 nM; in test [2], 400 nM; in test [3], 60 nM; in test [4], 0.3 nM.
With `Cc1sc2nc(SCCCN3CCN(c4ncccn4)CC3)n(N)c(=O)c2c1C`, the IC50 in test [1] is 506 nM; in test [2] it was 600 nM; in test [3], 2000 nM; in test [4], 6.8 nM.
In the case of `COc1ccccc1C1CCN(CCCSc2nc3sc(C)c(C)c3c(=O)n2N)CC1`, the IC50 in test [1] is 36 nM; in test [2] it was 800 nM; in test [3] it was 100 nM; in test [4] it was 0.8 nM.
